Activity data for 19 compounds are collected here from ChEMBL document CHEMBL3244020, “Trichloroacetamidines, a new class of positive inotropic agents” (J Med Chem, 1978).

Assay [1] can be described thus: Positive inotropic activity in cat heart papillary muscle assessed as increase in contractile force at 2.5 ug/mL measured for 5 to 30 mins. The class given is functional, Felis catus, Muscle tissue. In outline:
(§1)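 Right-ventricular cat papillary muscles in Krebs–Henseleit at 37 °C, field-stimulated at 1/s (4–10 ms, 6–10 V). Muscles equilibrated about 90 min, until force fell to 25–30% of original. Compound added and force recorded at 5, 10, 20 and 30 min, followed by ouabain 0.5 μg/mL. Positives were retested on three more preparations at ≥3 concentrations. Scored as mg increase in contractile force.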

Assay [2] can be described thus: Positive inotropic activity in cat heart papillary muscle assessed as increase in contractile force at 10 ug/mL measured for 5 to 30 mins. The class given is functional, Felis catus, Muscle tissue. An outline of the steps:
as §1

Assay [3] is filed under the species Felis catus. The assay can be described thus: Positive inotropic activity in heart papillary muscle isolated from reserpine-treated cat assessed as increase in contractile force at 10 ug/mL measured for 5 to 30 mins. The class given is functional, tissue-based. The conditions noted are these: Muscle tissue. In outline: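 Cats pretreated with reserpine 0.5 mg/kg ip before papillary muscle isolation. Right-ventricular muscles kept in Krebs–Henseleit at 37 °C, stimulated at 1/s, and force recorded at 5–30 min after compound addition.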

The nature of assay [4]: Positive inotropic activity in cat heart papillary muscle assessed as increase in contractile force at 0.63 ug/mL measured for 5 to 30 mins. The class given is functional, Felis catus, Muscle tissue. In outline:
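Right-ventricular papillary muscles from cat hearts in a 100-mL bath of Krebs–Henseleit solution at 37 °C, driven electrically with square waves of 4–10 ms, 6–10 V, 1/s. Equilibrated about 90 min until force fell to 25–30% of initial. Compound added, contractile force read at 5, 10, 20 and 30 min, then ouabain 0.5 μg/mL as a responsiveness check. Positive inotropy means a rise above 20%.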

Assay [5] is described as follows: Positive inotropic activity in cat heart papillary muscle assessed as concentration required to increase contractile force by 500 mg measured for 5 to 30 mins. The class given is functional, Felis catus, Muscle tissue. In outline:
as §1

The species entered for assay [6] is Felis catus. Nature of the assay: Positive inotropic activity in cat heart papillary muscle assessed as increase in contractile force up to 10 ug/mL measured for 5 to 30 mins in presence of beta-adrenergic inhibitor sotalol. It is filed as functional, tissue-based. An outline of the steps: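 Cat right-ventricular papillary muscle in Krebs–Henseleit at 37 °C, electrically driven at 1/s. Force recorded 5–30 min after compound, in the presence of the β-blocker sotalol at 10 μg/mL. Scored as mg increase in contractile force.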

Active and inactive are the calls of the source. No cut-off for these calls is given here. Where only a bound is given, the exact number is not on record here.

In the case of `Cl.N=C(NCC1CC1)C(Cl)(Cl)Cl`, the Activity in assay [1] is 201 mg; in assay [2], 201 mg; in assay [4], less than 200 mg; in assay [5], 3.21 µg/mL. Moreover, the result in the assay listed under Felis catus [3] and in the assay listed under Felis catus [6] was Active.

`C[C@H](NC(=N)C(Cl)(Cl)Cl)c1ccccc1.Cl`: the figures for the Activity in assay [2] and in assay [5] were less than 200 mg and greater than 10 µg/mL, respectively. The result in the assay listed under Felis catus [6] was Active.

As to `Cn1cc(CNC(=N)C(Cl)(Cl)Cl)c2ccccc21`, the Activity in assay [2] came out at 201 mg. For the same compound, the result in the assay listed under Felis catus [6] was Active.

Regarding `CC(=O)Nc1ccc(OCC(O)CNC(=N)C(Cl)(Cl)Cl)cc1` (centres undefined), the Activity in assay [2] is 201 mg. Moreover, the result in the assay listed under Felis catus [6] was Active.

`C=CCN(C)C(=N)C(Cl)(Cl)Cl.O=C(O)/C=C\C(=O)O`: the Activity is 201 mg in assay [1], greater than 600 mg in assay [2], less than 200 mg in assay [4] and 5.47 µg/mL in assay [5]. Also, the outcome in the assay listed under Felis catus [6] was Active.

Take `ClC(Cl)(Cl)C1=NCCN1`: the Activity in assay [1] is 201 mg; in assay [2] it was greater than 600 mg; in assay [4] it was less than 200 mg; in assay [5] it was 4.86 µg/mL. Further, the outcome in the assay listed under Felis catus [6] was Active.

Regarding `C/N=C(\NCC1CC1)C(Cl)(Cl)Cl.Cl`, the Activity in assay [2] is greater than 600 mg. Moreover, the result in the assay listed under Felis catus [6] was Active.

As to `N=C(NCCc1ccc(O)cc1)C(Cl)(Cl)Cl`, the Activity in assay [2] was greater than 600 mg. Moreover, the result in the assay listed under Felis catus [6] was Active.

Regarding `COc1cccc(CNC(=N)C(Cl)(Cl)Cl)c1.Cl`, the Activity in assay [2] is 201 mg; in assay [5], greater than 10 µg/mL. Further, the outcome in the assay listed under Felis catus [6] was Active.

For the compound `Cl.N=C(NCCCO)C(Cl)(Cl)Cl`, the Activity is less than 200 mg in assay [1], 201 mg in assay [2] and greater than 10 µg/mL in assay [5]. Further, the outcome in the assay filed under Felis catus [6] was Active.

Turning to `COc1ccccc1CNC(=N)C(Cl)(Cl)Cl.Cl`, the Activity in assay [1] was 201 mg; in assay [2] it was 201 mg; in assay [4], less than 200 mg; in assay [5] it was 4.75 µg/mL. Also, the result in the assay filed under Felis catus [3] and in the assay filed under Felis catus [6] was Active.

In the case of `N=C(NCc1cn(C(=O)c2ccccc2)c2ccccc12)C(Cl)(Cl)Cl`, the Activity was 201 mg in assay [1], greater than 600 mg in assay [2], less than 200 mg in assay [4] and 6.2 µg/mL in assay [5]. Moreover, the outcome in the assay filed under Felis catus [3] and in the assay filed under Felis catus [6] was Active.

For `N=C(NCC(O)c1ccccc1)C(Cl)(Cl)Cl` (centres undefined), in assay [2], the Activity is given as greater than 600 mg. Besides, the outcome in the assay listed under Felis catus [6] was Active.

As to `CN(C)C(=N)C(Cl)(Cl)Cl.Cl`, the Activity in assay [2] is listed as greater than 600 mg. The result in the assay listed under Felis catus [6] was Active.

For the compound `N=C(NCC(O)COc1ccccc1)C(Cl)(Cl)Cl` (centres undefined), in assay [2], the Activity is recorded as 201 mg. The outcome in the assay filed under Felis catus [6] was Active.

For `Cc1ccc(CNC(=N)C(Cl)(Cl)Cl)cc1.Cl`, the Activity was less than 200 mg in assay [1], greater than 600 mg in assay [2], less than 200 mg in assay [4] and 8.43 µg/mL in assay [5]. Moreover, in the assay filed under Felis catus [6], the result was Active.

Take `COC(CNC(=N)C(Cl)(Cl)Cl)COc1ccccc1` (centres undefined): the Activity in assay [2] is reported as 201 mg. The result in the assay filed under Felis catus [6] was Active.

On to `N=C(NCc1ccccc1)C(Cl)(Cl)Cl`, for which, in assay [2], the Activity was less than 200 mg. Also, the outcome in the assay filed under Felis catus [6] was Active.

With `Cl.N=C(NCCCNC(=N)C(Cl)(Cl)Cl)C(Cl)(Cl)Cl`, the Activity was less than 200 mg in assay [2] and greater than 10 µg/mL in assay [5]. Besides, the outcome in the assay filed under Felis catus [6] was Active.
